ChEMBL document CHEMBL5649170, “Sustained microglial depletion with CSF1R inhibitor impairs parenchymal plaque development in an Alzheimer's disease model” (Nat Commun, 2019)
Activity calls are given as the source filed them. No cut-off for these calls is given here.

Legend:
[1] = target: Calcium/calmodulin-dependent protein kinase type II subunit beta (Homo sapiens, UniProt Q13554); assay: Inhibition of CAMK2B (unknown origin)
[2] = target: Cyclin-dependent kinase 5/CDK5 activator 1 (Homo sapiens, UniProt Q00535); assay: Inhibition of CDK5_p35 (unknown origin); format: protein-complex assay
Sequence of Cyclin-dependent kinase 5/CDK5 activator 1 (Q00535 whole entry, canonical isoform): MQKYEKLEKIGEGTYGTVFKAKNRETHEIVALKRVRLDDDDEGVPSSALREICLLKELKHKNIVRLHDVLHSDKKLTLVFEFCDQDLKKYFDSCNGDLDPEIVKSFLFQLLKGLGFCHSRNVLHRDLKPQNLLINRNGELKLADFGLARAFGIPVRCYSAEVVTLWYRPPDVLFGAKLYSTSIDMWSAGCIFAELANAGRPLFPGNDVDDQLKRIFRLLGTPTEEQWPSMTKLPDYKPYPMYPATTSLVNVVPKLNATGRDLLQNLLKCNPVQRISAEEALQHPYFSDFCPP
Sequence of Cyclin-dependent kinase 5/CDK5 activator 1 (Q15078 whole entry, further chain, canonical isoform): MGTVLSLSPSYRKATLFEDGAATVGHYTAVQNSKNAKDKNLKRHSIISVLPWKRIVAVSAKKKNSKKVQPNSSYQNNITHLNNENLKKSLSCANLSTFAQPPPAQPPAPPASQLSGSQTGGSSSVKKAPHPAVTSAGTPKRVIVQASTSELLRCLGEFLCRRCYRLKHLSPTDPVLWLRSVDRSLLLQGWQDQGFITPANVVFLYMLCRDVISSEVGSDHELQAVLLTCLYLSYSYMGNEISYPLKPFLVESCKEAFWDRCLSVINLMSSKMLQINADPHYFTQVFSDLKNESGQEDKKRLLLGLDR

[3] = target: Casein kinase I isoform gamma-1 (Homo sapiens, UniProt Q9HCP0); assay: Inhibition of CSNK1G1 (unknown origin)
[4] = target: Ephrin type-B receptor 1 (Homo sapiens, UniProt P54762); assay: Inhibition of EPHB1 (unknown origin)
Sequence of Ephrin type-B receptor 1 (P54762 whole entry): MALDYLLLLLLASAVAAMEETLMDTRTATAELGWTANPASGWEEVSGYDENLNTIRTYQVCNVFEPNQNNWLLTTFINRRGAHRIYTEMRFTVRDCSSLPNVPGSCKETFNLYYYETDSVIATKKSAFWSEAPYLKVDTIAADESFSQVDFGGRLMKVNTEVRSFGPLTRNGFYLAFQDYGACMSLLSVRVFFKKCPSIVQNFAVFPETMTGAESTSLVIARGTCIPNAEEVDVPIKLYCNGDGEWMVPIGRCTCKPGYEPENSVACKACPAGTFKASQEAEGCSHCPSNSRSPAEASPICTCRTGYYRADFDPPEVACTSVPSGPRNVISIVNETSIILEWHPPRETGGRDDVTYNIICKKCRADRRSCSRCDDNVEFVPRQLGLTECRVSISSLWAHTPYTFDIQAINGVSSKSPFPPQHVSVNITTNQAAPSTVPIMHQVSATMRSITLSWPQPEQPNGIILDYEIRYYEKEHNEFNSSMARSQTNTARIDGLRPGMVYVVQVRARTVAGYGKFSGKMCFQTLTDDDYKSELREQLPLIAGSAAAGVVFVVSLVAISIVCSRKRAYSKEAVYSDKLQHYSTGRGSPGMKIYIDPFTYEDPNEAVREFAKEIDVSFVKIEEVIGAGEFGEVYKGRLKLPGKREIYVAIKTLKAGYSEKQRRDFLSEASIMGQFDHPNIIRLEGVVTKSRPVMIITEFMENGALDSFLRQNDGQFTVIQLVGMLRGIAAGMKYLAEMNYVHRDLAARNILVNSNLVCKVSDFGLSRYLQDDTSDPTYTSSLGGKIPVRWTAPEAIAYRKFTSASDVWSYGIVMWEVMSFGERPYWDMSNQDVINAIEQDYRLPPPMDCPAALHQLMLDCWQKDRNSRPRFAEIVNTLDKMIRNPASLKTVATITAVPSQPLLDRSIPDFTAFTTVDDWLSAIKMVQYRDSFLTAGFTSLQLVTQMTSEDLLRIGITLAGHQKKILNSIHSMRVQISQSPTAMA

[5] = target: Fibroblast growth factor receptor 3 (Homo sapiens, UniProt P22607); assay: Inhibition of FGFR3 (unknown origin)
[6] = target: Tyrosine-protein kinase FRK (Homo sapiens, UniProt P42685); assay: Inhibition of FRK (unknown origin)
[7] = target: Insulin receptor (Homo sapiens, UniProt P06213); assay: Inhibition of INSR (unknown origin)
Sequence of Insulin receptor (P06213 28-758 limits assumed): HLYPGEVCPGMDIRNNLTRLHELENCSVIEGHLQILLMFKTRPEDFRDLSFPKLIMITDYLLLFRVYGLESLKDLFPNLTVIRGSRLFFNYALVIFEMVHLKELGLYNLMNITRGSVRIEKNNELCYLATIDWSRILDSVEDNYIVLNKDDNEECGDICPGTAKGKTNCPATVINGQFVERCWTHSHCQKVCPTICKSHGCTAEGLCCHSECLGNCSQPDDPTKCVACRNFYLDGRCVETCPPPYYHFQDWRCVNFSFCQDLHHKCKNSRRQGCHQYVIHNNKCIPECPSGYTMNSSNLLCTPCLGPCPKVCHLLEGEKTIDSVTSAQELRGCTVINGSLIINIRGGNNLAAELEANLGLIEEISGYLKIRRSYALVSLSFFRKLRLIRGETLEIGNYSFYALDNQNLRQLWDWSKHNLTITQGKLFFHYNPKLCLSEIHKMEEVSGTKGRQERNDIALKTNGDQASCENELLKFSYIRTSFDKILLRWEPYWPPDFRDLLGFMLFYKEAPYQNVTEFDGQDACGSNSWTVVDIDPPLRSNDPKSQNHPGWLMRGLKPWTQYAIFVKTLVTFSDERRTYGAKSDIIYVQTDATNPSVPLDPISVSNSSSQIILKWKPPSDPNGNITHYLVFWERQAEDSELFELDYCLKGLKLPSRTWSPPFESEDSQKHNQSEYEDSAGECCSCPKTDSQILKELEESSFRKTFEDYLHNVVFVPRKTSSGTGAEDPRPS
Sequence of Insulin receptor (P06213 763-1382 limits assumed): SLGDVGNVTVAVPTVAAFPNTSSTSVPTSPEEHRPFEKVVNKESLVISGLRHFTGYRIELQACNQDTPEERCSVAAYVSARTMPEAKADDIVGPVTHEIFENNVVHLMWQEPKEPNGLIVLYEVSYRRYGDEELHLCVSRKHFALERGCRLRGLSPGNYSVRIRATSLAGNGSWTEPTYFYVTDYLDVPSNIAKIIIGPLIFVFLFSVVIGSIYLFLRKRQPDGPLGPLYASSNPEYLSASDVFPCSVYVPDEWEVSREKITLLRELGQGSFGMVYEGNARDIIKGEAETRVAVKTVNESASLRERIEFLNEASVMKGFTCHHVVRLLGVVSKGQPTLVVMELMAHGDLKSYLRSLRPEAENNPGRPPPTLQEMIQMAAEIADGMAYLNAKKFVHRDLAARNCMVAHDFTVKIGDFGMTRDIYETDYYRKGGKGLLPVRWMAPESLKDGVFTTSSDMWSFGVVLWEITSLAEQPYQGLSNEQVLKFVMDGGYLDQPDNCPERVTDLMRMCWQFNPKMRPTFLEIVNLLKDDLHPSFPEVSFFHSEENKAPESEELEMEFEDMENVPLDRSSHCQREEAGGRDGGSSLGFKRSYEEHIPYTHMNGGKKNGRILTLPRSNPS

[8] = target: Tyrosine-protein kinase Lck (Homo sapiens, UniProt P06239); assay: Inhibition of LCK (unknown origin)
[9] = target: MAP kinase-activated protein kinase 2 (Homo sapiens, UniProt P49137); assay: Inhibition of MAPKAPK2 (unknown origin)
[10] = target: MAP kinase-activated protein kinase 5 (Homo sapiens, UniProt Q8IW41); assay: Inhibition of MAPKAPK5 (unknown origin)
[11] = target: Serine/threonine-protein kinase PAK 2 (Homo sapiens, UniProt Q13177); assay: Inhibition of PAK2 (unknown origin)
Sequence of Serine/threonine-protein kinase PAK 2 (Q13177 whole entry): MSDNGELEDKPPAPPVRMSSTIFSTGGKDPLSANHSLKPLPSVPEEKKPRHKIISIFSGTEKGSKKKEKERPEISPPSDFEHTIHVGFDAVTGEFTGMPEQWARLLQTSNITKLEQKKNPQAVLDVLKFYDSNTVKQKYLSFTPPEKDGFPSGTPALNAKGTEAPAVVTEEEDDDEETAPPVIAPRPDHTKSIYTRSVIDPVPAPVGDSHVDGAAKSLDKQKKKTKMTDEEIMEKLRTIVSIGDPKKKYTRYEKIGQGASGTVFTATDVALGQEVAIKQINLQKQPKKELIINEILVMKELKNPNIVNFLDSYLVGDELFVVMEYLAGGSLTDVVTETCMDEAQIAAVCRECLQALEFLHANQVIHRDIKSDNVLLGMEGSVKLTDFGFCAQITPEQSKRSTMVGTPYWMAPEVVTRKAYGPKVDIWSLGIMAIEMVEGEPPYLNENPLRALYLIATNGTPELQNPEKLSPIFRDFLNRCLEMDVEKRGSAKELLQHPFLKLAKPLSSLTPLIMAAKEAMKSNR

[12] = target: Serine/threonine-protein kinase PLK1 (Homo sapiens, UniProt P53350); assay: Inhibition of PLK1 (unknown origin)
[13] = target: Serine/threonine-protein kinase PLK2 (Homo sapiens, UniProt Q9NYY3); assay: Inhibition of PLK2 (unknown origin)
[14] = target: cAMP-dependent protein kinase catalytic subunit PRKX (Homo sapiens, UniProt P51817); assay: Inhibition of PRKX (unknown origin)
[15] = target: Serine/threonine-protein kinase Sgk1 (Homo sapiens, UniProt O00141); assay: Inhibition of SGK (unknown origin)
Sequence of Serine/threonine-protein kinase Sgk1 (O00141 whole entry): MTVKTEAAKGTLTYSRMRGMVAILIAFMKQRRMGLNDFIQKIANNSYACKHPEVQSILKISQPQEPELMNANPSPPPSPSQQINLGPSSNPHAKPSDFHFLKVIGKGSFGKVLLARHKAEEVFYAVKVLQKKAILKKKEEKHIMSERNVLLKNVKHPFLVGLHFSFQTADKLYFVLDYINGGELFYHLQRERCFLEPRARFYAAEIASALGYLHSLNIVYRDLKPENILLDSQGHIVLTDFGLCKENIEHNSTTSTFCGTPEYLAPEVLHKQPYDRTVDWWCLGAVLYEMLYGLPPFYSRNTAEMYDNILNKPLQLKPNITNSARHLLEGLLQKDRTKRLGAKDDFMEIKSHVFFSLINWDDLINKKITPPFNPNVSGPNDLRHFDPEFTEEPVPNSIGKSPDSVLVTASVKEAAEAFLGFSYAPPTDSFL

[16] = target: Receptor-type tyrosine-protein kinase FLT3 (Homo sapiens, UniProt P36888); assay: Inhibition of FLT3 (unknown origin) in presence of ATP by enzymatic assay
Sequence of Receptor-type tyrosine-protein kinase FLT3 (P36888 whole entry): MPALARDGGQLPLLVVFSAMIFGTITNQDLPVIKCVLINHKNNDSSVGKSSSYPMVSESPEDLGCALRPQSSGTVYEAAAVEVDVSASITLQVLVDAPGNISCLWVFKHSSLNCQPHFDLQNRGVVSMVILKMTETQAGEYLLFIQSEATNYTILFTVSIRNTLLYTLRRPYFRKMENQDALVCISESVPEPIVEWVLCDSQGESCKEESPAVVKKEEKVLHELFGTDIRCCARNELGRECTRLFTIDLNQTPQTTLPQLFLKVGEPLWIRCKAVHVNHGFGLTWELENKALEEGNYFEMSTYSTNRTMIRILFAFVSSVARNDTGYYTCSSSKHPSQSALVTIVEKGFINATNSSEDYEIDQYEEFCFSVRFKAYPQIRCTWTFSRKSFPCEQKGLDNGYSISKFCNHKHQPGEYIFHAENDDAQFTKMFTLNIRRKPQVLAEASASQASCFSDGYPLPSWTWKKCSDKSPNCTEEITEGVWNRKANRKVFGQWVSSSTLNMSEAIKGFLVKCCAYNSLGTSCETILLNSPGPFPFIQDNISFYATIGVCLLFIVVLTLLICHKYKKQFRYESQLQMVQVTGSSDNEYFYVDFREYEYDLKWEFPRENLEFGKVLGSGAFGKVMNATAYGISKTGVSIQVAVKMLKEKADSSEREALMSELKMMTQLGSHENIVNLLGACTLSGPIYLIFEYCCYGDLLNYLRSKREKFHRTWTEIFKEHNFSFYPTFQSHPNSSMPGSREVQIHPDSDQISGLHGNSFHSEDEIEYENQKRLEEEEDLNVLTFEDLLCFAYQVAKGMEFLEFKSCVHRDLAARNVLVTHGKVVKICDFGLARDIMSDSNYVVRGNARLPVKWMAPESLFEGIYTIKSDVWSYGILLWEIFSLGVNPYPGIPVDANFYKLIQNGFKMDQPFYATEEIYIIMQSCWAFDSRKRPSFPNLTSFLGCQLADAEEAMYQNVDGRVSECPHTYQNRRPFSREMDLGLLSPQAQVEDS

[17] = AUC (0 to infinity) in male rat at 45 mg/kg, po administered as single dose via gavage; format: ADME, organism-based; details: in vivo
[18] = Oral bioavailability in male rat at 45 mg/kg administered as single via gavage; format: ADME, organism-based; details: in vivo
[19] = Drug concentration in mouse brain at 300 ppm administered as rodent chow for 14 days; format: ADME, tissue-based; details: route po, time 14 day, read-out: Ct
[20] = Ratio of drug concentration in brain to plasma in mouse at 300 ppm administered as rodent chow for 14 days; format: ADME, cell-free; details: route po, time 14 day, read-out: BPR
[21] = target: T1, Macrophage colony-stimulating factor 1 receptor (Mus musculus) (UniProt P09581); assay: In vivo inhibition of CSF1R in wildtype mouse assessed as iron reactivity by measuring hemosiderin intensity of prussian blue staining in thalamus at 1200 ppm administered as rodent chow starting from 1.5 months and measured after 4 months by confocal microscopic analysis (reference value: 0.1 to 2.451 a.u.); format: functional; details: route po, time 2.5 months
T1 sequence (whole entry): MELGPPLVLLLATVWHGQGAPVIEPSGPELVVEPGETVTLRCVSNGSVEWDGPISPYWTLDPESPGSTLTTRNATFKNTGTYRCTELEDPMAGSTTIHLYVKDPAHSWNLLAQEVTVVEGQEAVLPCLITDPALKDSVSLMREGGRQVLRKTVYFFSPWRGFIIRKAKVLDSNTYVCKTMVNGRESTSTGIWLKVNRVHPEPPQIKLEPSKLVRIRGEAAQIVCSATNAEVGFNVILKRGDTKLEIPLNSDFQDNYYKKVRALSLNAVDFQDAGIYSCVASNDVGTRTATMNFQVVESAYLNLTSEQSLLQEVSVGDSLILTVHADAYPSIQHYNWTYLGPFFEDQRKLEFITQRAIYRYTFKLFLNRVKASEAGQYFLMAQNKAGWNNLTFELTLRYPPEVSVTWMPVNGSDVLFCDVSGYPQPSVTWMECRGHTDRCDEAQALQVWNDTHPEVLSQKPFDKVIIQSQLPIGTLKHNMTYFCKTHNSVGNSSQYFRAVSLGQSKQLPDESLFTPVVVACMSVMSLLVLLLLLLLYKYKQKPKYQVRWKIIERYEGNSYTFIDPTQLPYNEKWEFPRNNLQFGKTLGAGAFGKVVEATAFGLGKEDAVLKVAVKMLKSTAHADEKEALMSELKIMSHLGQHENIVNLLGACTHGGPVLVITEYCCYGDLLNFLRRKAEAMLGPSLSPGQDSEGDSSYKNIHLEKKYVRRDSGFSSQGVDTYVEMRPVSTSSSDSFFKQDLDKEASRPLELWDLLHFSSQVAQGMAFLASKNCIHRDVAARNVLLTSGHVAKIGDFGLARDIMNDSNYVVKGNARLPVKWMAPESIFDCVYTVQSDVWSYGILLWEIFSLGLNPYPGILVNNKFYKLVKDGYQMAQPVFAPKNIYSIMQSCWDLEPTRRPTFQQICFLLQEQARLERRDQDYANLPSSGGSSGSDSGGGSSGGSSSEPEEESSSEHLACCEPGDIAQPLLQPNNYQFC
Outline: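 Wild-type or 5xFAD mice fed PLX5622 (1200 ppm) in AIN-76A chow from 1.5 months of age, examined in 4- and 7-month-old cohorts. Brain sections stained with a Prussian blue kit per kit instructions to detect iron deposits (microbleeds).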

[22] = Effect on Spi1 gene expression in 5XFAD mouse hippocampus at 1200 ppm administered as rodent chow starting from 1.5 months and measured after 7 months by RNA-Seq analysis (reference value: 2.582 to 3.674 RPKM); format: functional; details: route po, time 5.5 months, 4015 h
[23] = Effect on Ctsz gene expression in 5XFAD mouse cortex at 1200 ppm administered as rodent chow starting from 1.5 months and measured after 7 months by RNA-Seq analysis (reference value: 27.650 to 42.003 RPKM); format: functional; details: route po, time 5.5 months, 4015 h
[24] = Effect on Itgax gene expression in wild type mouse thalamus at 1200 ppm administered as rodent chow starting from 1.5 months and measured after 7 months by RNA-Seq analysis (reference value: 0.077 to 0.240 RPKM); format: functional; details: route po, time 5.5 months, 4015 h
[25] = Effect on Dync1i1 gene expression in wildtype mouse hippocampus assessed as percent change in Reads Per kilo base per Million mapped reads at 1200 ppm administered as rodent chow starting from 1.5 months and measured after 7 months by RNA-Seq analysis (reference value: 96.347 to 105.024 %); format: functional; details: route po, time 5.5 months, 4015 h
[26] = Effect on Dusp5 gene expression in wildtype mouse hippocampus assessed as percent change in Reads Per kilo base per Million mapped reads at 1200 ppm administered as rodent chow starting from 1.5 months and measured after 7 months by RNA-Seq analysis (reference value: 75.632 to 114.605 %); format: functional; details: route po, time 5.5 months, 4015 h
[27] = system: Mus musculus; assay: Prevention of Cacnb4 gene downregulation in 5XFAD mouse hippocampus at 1200 ppm administered as rodent chow starting from 1.5 months and measured after 7 months by Nanostring analysis; format: functional, tissue-based; details: route po, time 5.5 months

SMILES: COc1ncc(F)cc1CNc1ccc(Cc2c[nH]c3ncc(C)cc23)c(F)n1 [PLX-5622]
- IC50 [1]: > 1000 nM
- IC50 [2]: > 1000 nM
- IC50 [3]: > 1000 nM
- IC50 [4]: > 1000 nM
- IC50 [5]: > 1000 nM
- IC50 [6]: > 1000 nM
- IC50 [7]: > 1000 nM
- IC50 [8]: > 1000 nM
- IC50 [9]: > 1000 nM
- IC50 [10]: > 1000 nM
- IC50 [11]: > 1000 nM
- IC50 [12]: > 1000 nM
- IC50 [13]: > 1000 nM
- IC50 [14]: > 1000 nM
- IC50 [15]: > 1000 nM
- IC50 [16]: 390 nM
- AUC(0-inf) [17]: 99600 ng·h/mL
- bioavailability [18]: 95%
- concentration at 336 h [19]: 963 ng/mL
- Kp at 336 h [20]: 0.22
- Flu intensity [21]: 0.273 a.u.
- Activity [22]: 0.292 RPKM
- Activity [23]: 13.681 RPKM
- Activity [24]: 0 RPKM
- Activity [25]: 81.186%
- Activity [26]: 94.671%
- Activity [27]: Active
